Measured values as given in ChEMBL document CHEMBL1166000, “Maximizing chemical diversity of fungal metabolites: biogenetically related Heptaketides of the endolichenic fungus Corynespora sp. (1)” (J Nat Prod, 2010).
Activity calls are given as the source filed them. The calls are words filed in the database; no cut-off is given here.

What was measured:
PC-3M [1] = assay: Inhibition of cell proliferation in human PC3M cells at 5 uM after 40 hrs by MTT assay; assay type: functional, cell-based
Summary of the method: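 Antiproliferative (cytotoxicity) screen by the MTT method, with each compound tested at a single concentration of 5 µM.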

PC-3M [2] = assay: Inhibition of human PC3M cell migration at 5 uM by wound-healing assay; assay type: functional, cell-based

Row | SMILES | inhibition (PC-3M [1]) | inhibition (PC-3M [2])
1 | COc1cc(OC)c2c(c1)C(=O)C1=C(C2=O)C(OC)OC(C)=C1 (stereo not drawn) | inactive | inactive
2 | COc1cc2c(c(OC)c1O)C(=O)C1=C(C[C@](C)(O)OC1)C2=O | inactive | inactive
3 | COc1cc(OC)c2c(c1O)C(=O)C1=C(CO[C@@](C)(O)C1)C2=O | inactive | inactive
4 | COc1cc(OC)c2c(c1O)C(=O)c1cc(C)ncc1C2=O | inactive | inactive
5 | COc1cc(OC)c2c(c1)C(=O)C1=C(CO[C@@](C)(O)C1)C2=O | inactive | inactive
6 | COc1cc(OC)c2c(c1)C(=O)c1cc(C)ncc1C2=O | inactive | inactive
7 | COc1cc(O)c2c(c1)[C@H](O)C1C[C@](C)(O)OCC1C2=O (stereo partly drawn) | inactive | inactive
8 | COc1cc(OC)c2c(c1)[C@H](O)C1C[C@](C)(O)OCC1C2=O (stereo partly drawn) | inactive | inactive
9 | COc1cc(O)cc2c1C(=O)C1=C(C[C@](C)(O)OC1)C2=O | inactive | inactive
